Results of several laboratories.
Protocols differ between the studies behind these lines.
Observed: metabolic stability

The half-life of `O=C(N[C@H](Cc1c[nH]c2ccccc12)C(=O)Nc1ccncc1)c1ccc(-c2cc(F)ccc2F)cc1F` is reported as 17 min (rat, liver microsomes).
For `Cc1ccc2c(c1)nc(CCc1cccc3cccnc13)n2-c1ccccc1`, the half-life was 0.87 min (rat, liver microsomes; 1.5 µM).
With `COc1ccc(CNC(=O)c2c(C)nc3cc(C)ccn23)cc1` the half-life was 19 min (rat, liver microsomes).
The half-life of `CCOc1c(O)cc(Br)c2c1CN1CCc3cc(OCC(F)F)c(O)cc3[C@@H]1C2` is reported as 5.71 min (rat, liver S9; 2 µM, pH 7.4).
For `O=C(OC(C(F)(F)F)C(F)(F)F)N1CCc2ccccc2C1`, the half-life was 12 min (rat, liver microsomes).
`O=[N+]([O-])c1ccc(CNc2nc(NCc3cccc(C(F)(F)F)c3)nc3[nH]cnc23)cc1` has a half-life of 17 min (rat, liver microsomes; 1 µM, pH 7.4).
`O=C(OC(C(F)(F)F)C(F)(F)F)N1Cc2ccc(OCCN3CCOCC3)cc2C1` gave a half-life of 17 min (rat, liver microsomes).
For `N#Cc1ccc(C[C@@H](NC(=O)Nc2ccc(F)cc2)C(=O)N2CCc3ccc(F)cc32)cc1`, the half-life was > 15 min (rat, liver microsomes; 10 µM, pH 7.4).
The half-life of `CCCCN1C(=O)C(COC)NC(=O)C12CCN(Cc1ccc(Oc3ccccc3)cc1)CC2.Cl` (stereo not drawn) is reported as 16 min (rat, liver microsomes; 5 µM).
For `O=C(O)c1ccccc1-c1c2cc(Cl)c(=O)cc-2oc2cc(O)c(Cl)cc12`, the half-life was 250 min (male Sprague-Dawley rat, liver microsomes).
With `CCc1cccc(CC)c1-n1c(C)c(C(=O)NC)cc(-c2nc(-c3ccc(Cl)cc3)cs2)c1=O` the half-life was 1.5 min (rat, liver microsomes; 1 µM, pH 7.4).
`O=c1ccc2ccc(O)cc2o1` gave a half-life of 6.54 min (rat, liver S9; 2 µM, pH 7.4).
With `N#Cc1cc(NC(=O)[C@H]2c3ccccc3C(=O)N(CC(F)(F)F)[C@@H]2c2cccnc2)ccc1F` the half-life was > 240 min (rat, liver microsomes).
For `CCc1cccc(CC)c1-n1c(C)c(C(=O)N2CCNCC2)cc(-c2nc(-c3ccc(Cl)cc3)cs2)c1=O`, the half-life was > 30 min (rat, liver microsomes; 1 µM, pH 7.4).
`CC(C)(C)C[C@@H]1N[C@@H](C(=O)N[C@H]2C[C@](C)(O)C2)[C@H](c2cccc(Cl)c2F)[C@]12C(=O)Nc1cc(Cl)ccc12` has a half-life of > 60 min (rat, liver microsomes).
